In ChEMBL document CHEMBL4138165, “Design, synthesis and biological evaluation of new β-carboline-bisindole compounds as DNA binding, photocleavage agents and topoisomerase I inhibitors” (Eur J Med Chem, 2018):
The source made the active and inactive calls. No cut-off for these calls is given here.

Legend:
[1] = system: Calf thymus DNA; assay: Binding affinity to calf thymus double stranded DNA at 5 uM by ostwald viscometer; assay type: nucleic-acid assay; settings: Bos taurus
[2] = target: T1, Topoisomerase I (Bos taurus) (UniProt Q2HPH0); assay: Inhibition of calf thymus DNA topoisomerase 1 at 20 uM using pBR322 DNA as substrate after 30 mins by agarose gel electrophoresis method
T1 sequence (whole entry): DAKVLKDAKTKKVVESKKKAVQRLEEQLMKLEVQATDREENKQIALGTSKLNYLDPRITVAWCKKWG

[3] = system: HeLa; assay: Antiproliferative activity against human HeLa cells after 48 hrs by MTT assay; assay type: functional, cell-based
[4] = system: DU-145; assay: Antiproliferative activity against human DU145 cells after 48 hrs by MTT assay; assay type: functional, cell-based; settings: DU-145, 48 h
[5] = system: A549; assay: Antiproliferative activity against human A549 cells after 48 hrs by MTT assay; assay type: functional, cell-based; settings: A549, 48 h
[6] = system: MCF7; assay: Antiproliferative activity against human MCF7 cells after 48 hrs by MTT assay; assay type: functional, cell-based; settings: MCF7, 48 h
[7] = system: NIH3T3; assay: Antiproliferative activity against mouse NIH/3T3 cells after 48 hrs by MTT assay; assay type: functional, cell-based; settings: NIH3T3, 48 h
[8] = system: DNA; assay: Induction of Escherichia coli pBR322 DNA cleavage at 20 uM incubated in presence of UV-light for 1 hr by agarose gel electrophoresis; assay type: nucleic-acid assay
How it was run: (§1)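 pBR322 plasmid DNA was incubated with 20 µM ligand, either in the dark or under UV-light irradiation for 1 h. Products were separated by gel electrophoresis. Irradiated DNA solution alone served as the control.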

[9] = system: DNA; assay: Induction of Escherichia coli pBR322 DNA cleavage at 20 uM incubated in dark condition by agarose gel electrophoresis; assay type: nucleic-acid assay; how it was run: as §1
[10] = system: DU-145; assay: Cell cycle arrest in human DU145 cells assessed as accumulation at G2/M phase at 2 uM after 48 hrs by FACS analysis (reference value: 21.07%); assay type: functional
[11] = system: Calf thymus DNA; assay: Binding affinity to calf thymus double stranded DNA at 10 uM by spectrofluorimetric method; assay type: nucleic-acid assay; settings: Bos taurus
[12] = system: Calf thymus DNA; assay: Binding affinity to calf thymus double stranded DNA assessed as hypochromicity at 10 uM by […] method; assay type: nucleic-acid assay; settings: Bos taurus
[13] = system: DU-145; assay: Cell cycle arrest in human DU145 cells assessed as accumulation at G2/M phase at 1 uM after 48 hrs by FACS analysis (reference value: 21.07%); assay type: functional
[14] = system: DU-145; assay: Cell cycle arrest in human DU145 cells assessed as accumulation at G0/G1 phase at 2 uM after 48 hrs by FACS analysis (reference value: 53.60%); assay type: functional
[15] = system: Calf thymus DNA; assay: Binding affinity to calf thymus double stranded DNA at 20 uM by CD spectroscopic method; assay type: nucleic-acid assay; settings: Bos taurus
[16] = system: DU-145; assay: Induction of apoptosis in human DU145 cells assessed as late apoptotic cells at 1 uM after 48 hrs by annexin-V/FITC/propidium iodide staining-based FACS analysis (reference value: 4.46%); assay type: functional
[17] = system: DU-145; assay: Induction of apoptosis in human DU145 cells assessed as viable cells at 1 uM after 48 hrs by annexin-V/FITC/propidium iodide staining-based FACS analysis (reference value: 91.44%); assay type: functional; settings: DU-145, 48 h, read-out: Activity
[18] = system: DU-145; assay: Cell cycle arrest in human DU145 cells assessed as accumulation at sub-G1 phase at 2 uM after 48 hrs by FACS analysis (reference value: 7.71%); assay type: functional
[19] = system: DU-145; assay: Cell cycle arrest in human DU145 cells assessed as accumulation at S phase at 2 uM after 48 hrs by FACS analysis (reference value: 16.22%); assay type: functional
[20] = system: DU-145; assay: Induction of apoptosis in human DU145 cells assessed as necrotic cells at 1 uM after 48 hrs by annexin-V/FITC/propidium iodide staining-based FACS analysis (reference value: 0.49%); assay type: functional
[21] = system: DU-145; assay: Induction of apoptosis in human DU145 cells assessed as early apoptotic cells at 2 uM after 48 hrs by annexin-V/FITC/propidium iodide staining-based FACS analysis (reference value: 3.61%); assay type: functional
[22] = system: Calf thymus DNA; assay: Binding affinity to calf thymus double stranded DNA at 15 uM by ostwald viscometer; assay type: nucleic-acid assay; settings: Bos taurus
[23] = system: DU-145; assay: Cell cycle arrest in human DU145 cells assessed as accumulation at sub-G1 phase at 1 uM after 48 hrs by FACS analysis (reference value: 7.71%); assay type: functional
[24] = system: Calf thymus DNA; assay: Binding affinity to calf thymus double stranded DNA at 25 uM by UV-vis spectroscopic method; assay type: nucleic-acid assay; settings: Bos taurus
[25] = system: DU-145; assay: Induction of apoptosis in human DU145 cells assessed as necrotic cells at 2 uM after 48 hrs by annexin-V/FITC/propidium iodide staining-based FACS analysis (reference value: 0.49%); assay type: functional
[26] = system: DU-145; assay: Cell cycle arrest in human DU145 cells assessed as accumulation at S phase at 1 uM after 48 hrs by FACS analysis (reference value: 16.22%); assay type: functional
[27] = system: DU-145; assay: Cell cycle arrest in human DU145 cells assessed as accumulation at G0/G1 phase at 1 uM after 48 hrs by FACS analysis (reference value: 53.60%); assay type: functional
[28] = system: DU-145; assay: Induction of apoptosis in human DU145 cells assessed as early apoptotic cells at 1 uM after 48 hrs by annexin-V/FITC/propidium iodide staining-based FACS analysis (reference value: 3.61%); assay type: functional
[29] = system: DU-145; assay: Induction of apoptosis in human DU145 cells assessed as late apoptotic cells at 2 uM after 48 hrs by annexin-V/FITC/propidium iodide staining-based FACS analysis (reference value: 4.46%); assay type: functional
[30] = system: DU-145; assay: Induction of apoptosis in human DU145 cells assessed as viable cells at 2 uM after 48 hrs by annexin-V/FITC/propidium iodide staining-based FACS analysis (reference value: 91.44%); assay type: functional; settings: DU-145, 48 h, read-out: Activity

CC[n+]1c(-c2ccccc2)c2cc(N)ccc2c2ccc(N)cc21
Activity [1]: Active

CCOc1ccc(-c2nc3cc(-c4nc5cc(N6CCN(C)CC6)ccc5[nH]4)ccc3[nH]2)cc1
Activity [1]: inactive

CC[C@@]1(O)C(=O)OCc2c1cc1n(c2=O)Cc2cc3ccccc3nc2-1
inhibition [2]: Active

COc1cc(-c2nc(C(c3c[nH]c4ccccc34)c3c[nH]c4ccc(C#N)cc34)cc3c2[nH]c2ccccc23)cc(OC)c1OC (stereo not given)
IC50 [3]: 9.86 µM | IC50 [4]: 19 µM | IC50 [5]: 19.3 µM | IC50 [6]: 11.8 µM | IC50 [7]: 57.2 µM

COc1cc(-c2nc(C(c3c[nH]c4ccc([N+](=O)[O-])cc34)c3c[nH]c4ccc([N+](=O)[O-])cc34)cc3c2[nH]c2ccccc23)cc(OC)c1OC
IC50 [3]: 14.2 µM | IC50 [4]: 11.9 µM | IC50 [5]: 17.1 µM | IC50 [6]: 16.3 µM | IC50 [7]: 128 µM

COc1ccc(-c2nc(C(c3c[nH]c4ccc(F)cc34)c3c[nH]c4ccc(F)cc34)cc3c2[nH]c2ccccc23)cc1
IC50 [3]: 35.5 µM | IC50 [4]: 8.33 µM | IC50 [5]: 27.6 µM | IC50 [6]: 30.6 µM | IC50 [7]: 94.4 µM

Fc1ccc(-c2nc(C(c3c[nH]c4ccc(F)cc34)c3c[nH]c4ccc(F)cc34)cc3c2[nH]c2ccccc23)cc1
IC50 [3]: 18.1 µM | IC50 [4]: 15.8 µM | IC50 [5]: 18.5 µM | IC50 [6]: 19.8 µM | IC50 [7]: 114 µM

O=[N+]([O-])c1ccc2[nH]cc(C(c3cc4c([nH]c5ccccc54)c(-c4ccc(F)cc4)n3)c3c[nH]c4ccc([N+](=O)[O-])cc34)c2c1
Activity [8]: inactive | IC50 [3]: 12.8 µM | IC50 [4]: 1.92 µM | IC50 [5]: 6.32 µM | IC50 [6]: 14.4 µM | IC50 [7]: 64.2 µM | inhibition [2]: Active | Activity [9]: Not Active

Cc1ccc(-c2nc(C(c3c[nH]c4ccc(F)cc34)c3c[nH]c4ccc(F)cc34)cc3c2[nH]c2ccccc23)cc1
IC50 [3]: 12.4 µM | IC50 [4]: 5.81 µM | IC50 [5]: 14.2 µM | IC50 [6]: 14.2 µM | IC50 [7]: 66.2 µM

COc1cc(-c2nc(C(c3c[nH]c4ccc(F)cc34)c3c[nH]c4ccc(F)cc34)cc3c2[nH]c2ccccc23)cc(OC)c1OC
IC50 [3]: 12.2 µM | IC50 [4]: 10.1 µM | IC50 [5]: 16.9 µM | IC50 [6]: 13.6 µM | IC50 [7]: 118 µM

COc1ccc2[nH]cc(C(c3cc4c([nH]c5ccccc54)c(-c4ccc(C)cc4)n3)c3c[nH]c4ccc(OC)cc34)c2c1
IC50 [3]: 33.8 µM | IC50 [4]: 23.1 µM | IC50 [5]: 30.1 µM | IC50 [6]: 27.4 µM | IC50 [7]: 59.3 µM

COc1ccc2[nH]cc(C(c3cc4c([nH]c5ccccc54)c(-c4ccc(F)cc4)n3)c3c[nH]c4ccc(OC)cc34)c2c1
IC50 [3]: 23.7 µM | IC50 [4]: 10.6 µM | IC50 [5]: 14.6 µM | IC50 [6]: 34.6 µM | IC50 [7]: 110 µM

COc1ccc(-c2nc(C(c3c[nH]c4ccccc34)c3c[nH]c4ccccc34)cc3c2[nH]c2ccccc23)cc1
IC50 [3]: 26.2 µM | IC50 [4]: 12.8 µM | IC50 [5]: 13.5 µM | IC50 [6]: 38.1 µM | IC50 [7]: 83.2 µM

COc1ccc(-c2nc(C(c3c(C)[nH]c4ccc([N+](=O)[O-])cc34)c3c(C)[nH]c4ccc([N+](=O)[O-])cc34)cc3c2[nH]c2ccccc23)cc1
IC50 [3]: 21.5 µM | IC50 [4]: 16.6 µM | IC50 [5]: 11.7 µM | IC50 [6]: 25.3 µM | IC50 [7]: 126 µM

COc1cc(-c2nc(C(c3c(C)[nH]c4ccc([N+](=O)[O-])cc34)c3c(C)[nH]c4ccc([N+](=O)[O-])cc34)cc3c2[nH]c2ccccc23)cc(OC)c1OC
IC50 [3]: 22.6 µM | IC50 [4]: 20.7 µM | IC50 [5]: 31.7 µM | IC50 [6]: 33.1 µM | IC50 [7]: 105 µM

Cc1ccc(-c2nc(C(c3c[nH]c4ccccc34)c3c[nH]c4ccccc34)cc3c2[nH]c2ccccc23)cc1
IC50 [3]: 14.3 µM | IC50 [4]: 13.7 µM | IC50 [5]: 10 µM | IC50 [6]: 18.1 µM | IC50 [7]: 101 µM

Cc1ccc(-c2nc(C(c3c[nH]c4ccc(Br)cc34)c3c[nH]c4ccc(Br)cc34)cc3c2[nH]c2ccccc23)cc1
Activity [10]: 57.12% | Activity [11]: Active | Activity [12]: 10 to 12% | Activity [8]: Active | Activity [13]: 22.04% | Activity [14]: 15.92% | IC50 [3]: 2.54 µM | Activity [15]: Active | Activity [16]: 6.43% | viability at 1 µM [17]: 87% | Activity [18]: 6.05% | IC50 [4]: 1.86 µM | Activity [19]: 19.52% | IC50 [5]: 2.51 µM | IC50 [6]: 5.85 µM | Activity [20]: 0.12% | Activity [21]: 32.76% | IC50 [7]: 125 µM | Activity [22]: Active | Activity [23]: 5.57% | inhibition [2]: Active | Activity [24]: Active | Activity [25]: 0.47% | Activity [26]: 16.37% | Activity [9]: Not Active | Activity [27]: 54.58% | Activity [28]: 6.43% | Activity [29]: 3.12% | viability at 2 µM [30]: 63.6%

COc1ccc(-c2nc(C(c3c[nH]c4ccc([N+](=O)[O-])cc34)c3c[nH]c4ccc([N+](=O)[O-])cc34)cc3c2[nH]c2ccccc23)cc1
IC50 [3]: 18 µM | IC50 [4]: 9.31 µM | IC50 [5]: 10.4 µM | IC50 [6]: 50.1 µM | IC50 [7]: 118 µM

COc1ccc(-c2nc(C(c3c[nH]c4ccc(Br)cc34)c3c[nH]c4ccc(Br)cc34)cc3c2[nH]c2ccccc23)cc1
IC50 [3]: 15 µM | IC50 [4]: 2.63 µM | IC50 [5]: 9.24 µM | IC50 [6]: 18.6 µM | IC50 [7]: 86.3 µM
